Source: PubChem BioAssay (several laboratories)
Most compounds without a hit are left out; they make up all but 2.4% or so of the library.
NR2E3 ag-1 = inhibitors of NR2E3-RetCOR corepressor binding, primary screen, NR2E3 agonist project, biochemical, TR-FRET, GST-NR2E3, biotin-RetCOR. Photoreceptor-specific nuclear receptor (Homo sapiens), Q9Y5X4. 1536-well. inhibition of corepressor binding, % at 4.78 µM. 320,000 tested, 0.12% active;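 active means percent inhibition above the cutoff of mean plus 3 SD of all tested compounds, set per screening campaign, cut at about 20% in these data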
Target sequence (Q9Y5X4 whole entry, looked up): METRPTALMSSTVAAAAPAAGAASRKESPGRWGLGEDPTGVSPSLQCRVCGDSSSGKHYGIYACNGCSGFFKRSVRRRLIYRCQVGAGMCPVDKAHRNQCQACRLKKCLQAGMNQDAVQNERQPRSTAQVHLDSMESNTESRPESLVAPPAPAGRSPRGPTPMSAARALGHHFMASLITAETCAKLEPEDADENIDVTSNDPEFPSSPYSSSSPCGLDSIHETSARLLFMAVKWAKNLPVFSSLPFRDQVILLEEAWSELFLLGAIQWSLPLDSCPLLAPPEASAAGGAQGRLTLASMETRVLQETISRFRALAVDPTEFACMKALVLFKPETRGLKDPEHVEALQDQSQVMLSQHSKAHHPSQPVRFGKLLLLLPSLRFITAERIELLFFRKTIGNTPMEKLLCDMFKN
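Material: NR2E3–RetCOR corepressor complex / Incubation: Compound–protein incubation for 5 h at 4 °C / Dosing: compound at 4.8 µM, single dose / Detection: time-resolved FRET / Benchmarks: high control biotin, low control 0.6% DMSO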
MPTP inh = mitochondrial permeability transition pore inhibitors, primary screen, biochemical, isolated mouse mitochondria, absorbance; Ca2+ swelling absorbance, 30 min; 360,000 tested, 1.4% active; inhibition, % at 10 µM;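 active means inhibition of 50% or more, scaled per plate between neutral and stimulator controls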
NR2E3 ag-2 = NR2E3 agonists in two-hybrid cells, primary screen, cell-based, luminescence, CHO-S, Gal4-NCOR/VP16-NR2E3; Photoreceptor-specific nuclear receptor (Homo sapiens), Q9Y5X4; luciferase; inhibition of corepressor binding, % at 3.98 µM; 360,000 tested, 0.35% active;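 active means inhibition above the mean of all tested compounds plus 3 SD, cut at about 70% in these data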;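 further: higher means lower luciferase signal from less NR2E3 corepressor binding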
Jurkat NFkB inh = inhibitors of induced NF-kB luciferase reporter, primary screen, TCR NF-kB activation inhibitor project, cell-based, luminescence, uHTS | 330,000 tested, 0.53% active | inhibition, % at 4 µM | Jurkat, PMA/ionomycin-induced NF-kB luciferase reporter; in the data active means inhibition above about 50%
697 NFkB inh = inhibitors of PMA/ionomycin-induced NF-kB reporter, 697 cells, primary screen, B-cell NF-kB inhibitor project, cell-based, luminescence, uHTS. inhibition, % at 4 µM. 330,000 tested, 0.33% active. 697 B-cell NF-kB luciferase reporter, 16 h. AID 435022, 2010; in the data active means inhibition above about 35%
aDG glyco up = activators of alpha-DG glycosylation, primary screen, uHTS, Pro5-aDG cells, AlphaScreen; alpha-DG glycosylation AlphaScreen (IIH6); 0% Pro5, 100% B10-LARGE cell signal; activation, % at 10 µM; 360,000 tested, 0.22% active; AID 624168, 2012;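 active means activation of at least 8% versus controls, or a plate z-score of at least 8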;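 further: Pro5 are CHO cells carrying HIG-tagged alpha-DG that lacks glycosylation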
Jurkat NFkB conf = PMA/ionomycin-induced NF-kB reporter inhibitors, Jurkat retest, confirmation, T-cell NF-kB inhibitor project, cell-based, luminescence, single concentration; shares compounds with Jurkat NFkB inh; Jurkat NF-kB luciferase, 16 h; inhibition, % at 4 µM; 2,700 tested, 27% active;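 active means inhibition reaching about 45% at 4 µM in either replicate, limit read from the data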
697 NFkB conf = PMA/ionomycin-induced NF-kB reporter inhibitors, 697 retest, confirmation, B-cell NF-kB inhibitor project, cell-based, luminescence, single concentration. inhibition, % at 4 µM. shares compounds with 697 NFkB inh. 697 B-cell NF-kB luciferase, 16 h. 2,000 tested, 35% active; in the data active means inhibition mostly above about 28%, no sharp cut-off; inactive means mostly below about 22%
NR2E3 ag confirm = NR2E3 agonist confirmation in cells, cell-based, luminescence, CHO-S two-hybrid; shares compounds with NR2E3 ag-2; CHO-S mammalian two-hybrid NR2E3-NCOR, luciferase luminescence; inhibition, % at 3.98 µM; 2,300 tested, 51% active;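 active means average inhibition above a cutoff equal to the mean inhibition of all tested compounds plus one SD, cut at about 70% in these data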
GAL4-VP16 luc = GAL4-VP16 reporter modulators, confirmation, counter-screen for NR2E3 agonist project, cell-based, luminescence, CHO-S, high throughput. inhibition, % at 3.98 µM. 2,300 tested, 29% active. AID 624379, 2012. shares compounds with NR2E3 ag-2. CHO-S GAL4-VP16 luciferase reporter;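 active means mean inhibition above a cutoff equal to the average over all tested compounds plus one standard deviation, cut at about 70% in these data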;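 further: luciferase from a UAS reporter driven by GAL4-VP16 transactivation; higher means less reporter light so more repression of VP16 activity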
MPTP counter = fluorescence retest of MPTP screen hits in isolated mitochondria, single concentration; shares compounds with MPTP inh; membrane potential, Rhodamine 123 fluorescence; inhibition, % at 10 µM; 5,000 tested, 78% active; AID 624504, 2012; in the data active means inhibition above about 22%
MPTP abs DR = mitochondrial permeability transition pore inhibitors, dose response, biochemical, absorbance, uHTS hits. shares compounds with MPTP inh. isolated mitochondria swelling. IC50, µM. 780 tested, 58% active; in the data active means IC50 below about 20 µM
MPTP counter DR = fluorescent counter-screen in isolated mitochondria, dose response, counter-screen for MPTP inhibitor project, biochemical, fluorescence, uHTS hits. shares compounds with MPTP inh. isolated mitochondria counterscreen, fluorescence read-out. IC50, µM. 780 tested, 49% active. AID 651564, 2012; in the data active means IC50 below about 80 µM
Of the large screens only hits and unclear results are named; the others gave an inactive call (follow-up assays come after a bar, where shown).

Cc1nn(C(C)(C)C)c(C)c1/C=N/OC(=O)Nc1ccc(Cl)cc1	MPTP inh 79, NR2E3 ag-2 97, Jurkat NFkB inh 75, 697 NFkB inh 52 | Jurkat NFkB conf 95 | 697 NFkB conf 63 | NR2E3 ag confirm inactive | GAL4-VP16 luc 91 | MPTP counter 89
O=C(NCCNc1ccnc2cc(Cl)ccc12)c1ccccc1F	MPTP inh 75, Jurkat NFkB inh 56 | Jurkat NFkB conf inactive | NR2E3 ag confirm inactive | GAL4-VP16 luc inactive | MPTP counter 57
C/C(=N/NS(=O)(=O)c1ccc(Cl)cc1)c1cccc(O)c1	none
O=C(Nc1ccccc1)c1cc(C2CCCCN2S(=O)(=O)c2ccc(F)cc2F)on1 (stereo not given)	none (no result: NR2E3 ag-1, Jurkat NFkB inh, 697 NFkB inh)
CCCCC(CCC(=O)Nc1ccn(-c2ccccc2)n1)C(=O)O (stereo not given)	none
CCOC(=O)Cc1cc(=O)[nH]n(-c2ccccc2)c1=O	none (no result: NR2E3 ag-1, Jurkat NFkB inh, 697 NFkB inh)
CCN(c1ccccc1)S(=O)(=O)c1ccc(C(=O)NC2CCN(Cc3ccccc3)CC2)cc1	MPTP inh 66, Jurkat NFkB inh 74 (no result: NR2E3 ag-1) | Jurkat NFkB conf 65 | NR2E3 ag confirm 80 | GAL4-VP16 luc inactive | MPTP counter 64
O=[N+]([O-])c1ccc(N/N=C2\CC3CC=CC23)cc1 (stereo not given)	none
CCOC(=O)c1c(C)[nH]c(C(=O)N/N=C/c2ccc(Br)cc2)c1C	MPTP inh 99, Jurkat NFkB inh 79 | Jurkat NFkB conf inactive | MPTP counter 76
CCOC(=O)c1ccc2nc(Nc3nc4ccc(F)cc4s3)sc2c1	MPTP inh 101, Jurkat NFkB inh 56 | Jurkat NFkB conf 85 | MPTP counter inactive | MPTP abs DR 5 | MPTP counter DR <2.5
Nc1nc(Cl)cc(N2CCC(c3cc(-c4ccc(Cl)cc4)n[nH]3)CC2)n1	MPTP inh 98, NR2E3 ag-2 91, Jurkat NFkB inh 70 | Jurkat NFkB conf 63 | NR2E3 ag confirm 98 | GAL4-VP16 luc 73 | MPTP counter 90
N#CC1=C(N)Oc2cc(N)ccc2C1c1cccc(F)c1 (stereo not given)	none
COC(=O)c1ccc2nc(Nc3nc4c(F)cc(F)cc4s3)sc2c1	MPTP inh 101, Jurkat NFkB inh 63 | Jurkat NFkB conf 92 | NR2E3 ag confirm inactive | GAL4-VP16 luc inactive | MPTP counter 64
CCOC(=O)CNc1nc(C(C)(C)C)nc2c1nnn2Cc1ccccc1	none
COc1ccc(Cl)cc1C(=O)Nc1ccncc1	none
Cc1csc2ncnc(NC3CCN(Cc4ccccc4)CC3)c12	MPTP inh 92, NR2E3 ag-2 81, Jurkat NFkB inh 68 | Jurkat NFkB conf 58 | NR2E3 ag confirm 95 | GAL4-VP16 luc 86 | MPTP counter 87
COc1ccc(-c2csc(NC(=O)C3CCN(c4ncnc5sc(C)c(C)c45)CC3)n2)cc1OC	MPTP inh 88, NR2E3 ag-2 78, Jurkat NFkB inh 53 | Jurkat NFkB conf inactive | NR2E3 ag confirm 74 | GAL4-VP16 luc 79 | MPTP counter 65
Cn1nccc1C(=O)NC1CCCc2c1cnn2-c1ccc(C(C)(C)C)cc1 (stereo not given)	MPTP inh 98, NR2E3 ag-2 106, Jurkat NFkB inh 66, 697 NFkB inh 44 | Jurkat NFkB conf 71 | 697 NFkB conf 103 | NR2E3 ag confirm 95 | GAL4-VP16 luc 84 | MPTP counter 103
O=C(NCc1cccnc1)c1cc(-c2ccccc2)on1	none
C=C1C(=O)C=C[C@]2(C)C[C@@H]3OC(=O)[C@](C)(O)[C@H]3C[C@@H]12	none | 697 NFkB conf inactive | NR2E3 ag confirm inactive | GAL4-VP16 luc inactive
COc1ccccc1C(=O)Nc1ccnn1C1CCN(Cc2ccn[nH]2)CC1	none
CCN(CC)S(=O)(=O)c1ccc(Oc2ccc(S(=O)(=O)N(CC)CC)cc2)cc1	MPTP inh 97, Jurkat NFkB inh 55, 697 NFkB inh 84 | Jurkat NFkB conf 75 | 697 NFkB conf 87 | MPTP counter 89
Cc1cc(C(=O)NC2CCCc3c2cnn3-c2cccc(C)c2C)n(C)n1 (stereo not given)	MPTP inh 90, NR2E3 ag-2 110, Jurkat NFkB inh 72, 697 NFkB inh 77 | Jurkat NFkB conf 78 | 697 NFkB conf 96 | NR2E3 ag confirm 98 | GAL4-VP16 luc 91 | MPTP counter 108
CS(=O)(=O)NNC(=O)Cn1nnc(-c2ccc(OCc3ccccc3Cl)cc2)n1	none
O=C(O)c1ccc(NC2=C/C(=N/S(=O)(=O)c3ccccc3)c3ccccc3C2=O)cc1	none (no result: NR2E3 ag-1)
O=c1cc(-c2ccccc2)[nH]c2ccc(F)cc12	none (no result: Jurkat NFkB inh, 697 NFkB inh)
O=S(=O)(c1ccccc1C(F)(F)F)N1CCN(c2ncnc3sccc23)CC1	none (no result: NR2E3 ag-1) | NR2E3 ag confirm inactive | GAL4-VP16 luc inactive
Cc1cnc(NC(=O)Nc2ccc(Cl)cc2)s1	MPTP inh 82, Jurkat NFkB inh 81, 697 NFkB inh 65 | Jurkat NFkB conf inactive | 697 NFkB conf 49 | MPTP counter 86
